Screening results as filed in PubChem BioAssay.
OXTR ag – agonists of human oxytocin receptor; P30559; CHO-OTR cells, Fluo-8 calcium fluorescence; normalized: DMSO 0%, oxytocin 100%; activation, % at 3 µM; hit rate 0.32% among 320,000;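 active = activation above the mean of all tested compounds plus 3 SD, cutoff set per screening run, cut at about 20% in these data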;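 also: peak over basal fluorescence ratio from a 100 s FLIPR kinetic read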
TAAR1 antag – antagonists of human TAAR1 | CHO RD-HGA16 TAAR1, Fluo-8 calcium fluorescence, antagonist | inhibition, % at 3 µM | Q96RJ0 | hit rate 1.5% among 360,000 | AID 624466;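 active = inhibition above a per-plate cutoff, the mean inhibition of test compounds on that plate plus 3 SD, cut at about 49% in these data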
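Material: RD-HGA16 CHO cells with stable hTAAR1 and Gα16; Dosing: single nominal final test compound concentration of 3 µM; Schedule: seeding 17-24 h prior, 75-min 37 °C, 30-min RT dye loading; Detection: kinetic Fluo-8 calcium fluorescence measurement; Measure: % inhibition from peak post-agonist over basal fluorescence ratio; Benchmarks: vehicle and agonist controls.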
V1R ag counter – activates human V1a receptor in oxytocin agonist counter-screen; CHO-V1R cells, Fluo-8 calcium fluorescence, agonist mode; 0% DMSO, 100% 3 nM vasopressin; hit rate 0.25% among 320,000; AID 2797; activation, % at 3 µM;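 active = activation above the mean activation of all tested compounds plus 3 SD, per screening run, cut at about 20% in these data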;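 also: signal is peak over basal fluorescence ratio across a 100 second FLIPR read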
Target sequence (P37288 whole entry, looked up): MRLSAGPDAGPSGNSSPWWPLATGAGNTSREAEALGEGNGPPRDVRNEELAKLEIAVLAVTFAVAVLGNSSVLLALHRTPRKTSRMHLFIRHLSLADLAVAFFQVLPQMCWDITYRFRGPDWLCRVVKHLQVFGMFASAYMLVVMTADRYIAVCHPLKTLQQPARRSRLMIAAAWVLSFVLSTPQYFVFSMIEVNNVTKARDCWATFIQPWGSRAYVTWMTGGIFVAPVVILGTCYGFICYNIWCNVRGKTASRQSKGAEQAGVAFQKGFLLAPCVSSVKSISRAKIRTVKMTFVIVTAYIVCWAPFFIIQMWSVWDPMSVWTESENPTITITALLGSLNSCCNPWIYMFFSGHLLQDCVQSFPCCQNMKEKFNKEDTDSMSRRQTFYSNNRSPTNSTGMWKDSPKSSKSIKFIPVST
TAAR1 ag – agonists of human TAAR1 | CHO RD-HGA16 TAAR1, Fluo-8 calcium fluorescence; vehicle wells 0%, saturating PEA agonist 100% | activation, % at 3 µM | hit rate 0.99% among 360,000;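 active = activation above the mean activation of all test compounds in the run plus 3 SD, cut at about 38% in these data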
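Benchmarks: low control DMSO, high control PEA (EC100); System: CHO RD-HGA16 cells carrying human TAAR1 plus Gα16; Detection: Fluo-8 fluorescence, 5 s baseline then 140 s kinetic read; Schedule: 17-24 h plating, Fluo-8 75 min 37 °C, 30 min RT; Read-out basis: % activation from peak over basal fluorescence ratio, DMSO-to-PEA scaled.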
OXTR potentiate – potentiates the human oxytocin receptor response; P30559; CHO-OTR cells, Fluo-8 calcium fluorescence, potentiator mode; 0% = oxytocin EC15, 100% = EC100; activation, % at 3 µM; hit rate 0.061% among 320,000; AID 2445;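 active = activation above that plate's cutoff, the mean activation of tested compounds plus 3 SD, cut at about 6.6% in these data, passing the limit was not always enough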
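Assay system: CHO-OTR cells, human receptor / Also added: oxytocin at about EC15, sub-maximal agonist stimulus / Dosing: single dose, 3.0 µM nominal final compound concentration / Incubation: 6 min pre-incubation, 100 s read / Technique: Fluo-8 calcium dye fluorescence / Read-out: % activation vs EC15 and EC100 oxytocin / Benchmarks: EC15 oxytocin low, 75 nM oxytocin high / Replicates: singlicate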
Each line names hits and unclear results; the compound was inactive in the other large screens. Rows were chosen to be rich in hits. Some 2.3% of all compounds tested hit in one or more screens of this group.

CCCCCCCCOc1ccc(C2CC(=O)NC2=O)cc1 (stereo not drawn)	none
CCN(CC)S(=O)(=O)c1ccc(/C=C/C(=O)Nc2ccc(Br)cc2F)cc1	TAAR1 antag 53.1
Cc1ccc(-c2cc(C(=O)N3CCN(c4ncccn4)CC3)c3cc(Br)ccc3n2)o1	TAAR1 antag 59
CC(C)N1C(=O)S/C(=C\c2ccc(-c3ccc(Cl)c(C(=O)O)c3)o2)C1=O	none
COc1ccccc1N(C)S(=O)(=O)c1ccc(C(=O)NCC2CCCCC2)cc1	TAAR1 antag 53
CCN(CC)C(=O)C1c2ccccc2Oc2ccccc21	OXTR ag 47.6, V1R ag counter 64.0
COc1ccc(-n2nc(C(=O)NCC(=O)NC3CCCCCC3)c3ccccc3c2=O)cc1OC	TAAR1 antag 49.9
COc1ccc(CN2C(=O)c3ccccc3C2c2nnnn2C(C)C)cc1 (stereo not drawn)	none (no result: OXTR ag, V1R ag counter, OXTR potentiate)
CC(C)CCN1C(=O)c2cccc3c(N)ccc(c23)C1=O	OXTR ag 128, TAAR1 antag 78, V1R ag counter 170, TAAR1 ag 149
CC(C)(C)C(=O)NC(=S)NNC(=O)c1ccc(-c2ccccc2)cc1	OXTR ag 108.2, V1R ag counter 117.2 (no result: TAAR1 antag, TAAR1 ag)
Cc1cc(C)cc(-n2c(C)cc(C(=O)CSc3nnnn3C)c2C)c1	TAAR1 ag 38.4
CC(=O)Nc1ccc2sn(-c3ccccc3)c(=O)c2c1	none (no result: OXTR ag, V1R ag counter, OXTR potentiate)
CCCNC(=O)C(Cc1ccccc1)NC(=O)Cc1ccccc1 (stereo not drawn)	none
CCCNC(=O)Cn1c(=O)/c(=C/c2ccc(-c3cccc([N+](=O)[O-])c3)o2)s/c1=C\C(=O)C(C)(C)C	none (no result: OXTR ag, V1R ag counter, OXTR potentiate)
COc1ccc(-c2cc(C3CCN(Cc4cccc(C(F)(F)F)c4)CC3)[nH]n2)cc1	none
Cc1ccc(S(=O)(=O)Nn2c(O)c(C=C3N=c4ccccc4=N3)sc2=S)cc1	none
C#CCOCCOCCOCCNc1nc(N2CCN(C(=O)CCCCCCCCCCNC(=O)[C@H](CCCCN)n3cc(CCO)nn3)CC2)nc(N2CCN(C(=O)CCCCCCCCCCNC(=O)[C@H](CCCCN)n3cc(C[C@@H](C)CC)nn3)CC2)n1	V1R ag counter 24.6 (no result: TAAR1 antag, TAAR1 ag)
CN(CC(=O)Nc1cccc(F)c1)CC(=O)Nc1ccccc1[N+](=O)[O-]	none
CC1(c2nnc(-c3cccc(Cl)c3)o2)CC(c2ccc(OC(F)(F)F)cc2)=NO1 (stereo not drawn)	none
O=C(Nc1ccc(Cl)cc1)N1CCc2ccccc2C1	none
Cc1cc(C)cc(N(CC(=O)NCCSc2ccccn2)S(=O)(=O)c2ccccc2)c1	TAAR1 antag 49
CCN(C(=O)COC(=O)c1n[nH]c2ccccc12)c1ccccc1	none
Cc1nn(C)c(C)c1/C=N/N=C1\CCC2C3CCc4cc(O)ccc4C3CCC12C (stereo not drawn)	TAAR1 antag 62.8
COc1cc(OC)c(N(C)S(=O)(=O)c2cccc(C(=O)OCC(=O)NCc3ccco3)c2)cc1Cl	TAAR1 antag 51.1
CCN(CC)c1ccc(/C=C(/C#N)C(=O)NCc2ccccc2)o1	OXTR ag 29.5, TAAR1 antag 53.7, V1R ag counter 26.3, TAAR1 ag 53.8
CCN(CC)c1ccc(C=C2C(=O)OC(c3ccccc3)OC2=O)cc1 (stereo not drawn)	none
COc1cccc(Cn2cccc(NC(=O)Nc3ccc(C#N)cc3)c2=O)c1	TAAR1 antag 53.4
CCn1c(=NC(=O)c2ccc(N3C(=O)CCC3=O)cc2)sc2c(OC)ccc(OC)c21	none
CCN(CCn1cccn1)Cc1ccccc1OCC(O)CN1CCc2ccccc2C1 (stereo not drawn)	none
CCCNC(=O)Cn1c(=O)/c(=C\c2ccc(-c3ccc([N+](=O)[O-])cc3)o2)s/c1=C\C(=O)C(C)(C)C	OXTR ag 63, V1R ag counter 37 (no result: TAAR1 antag, TAAR1 ag)
Cc1nnsc1NC(=O)OCc1ccc(C(F)(F)F)cc1	none
Cc1ccccc1OCCC(=O)OCC(=O)NC1CC1	none
Cc1cccc(C)c1-n1c(C)cc(/C=N\Nc2ccc([N+](=O)[O-])cn2)c1C	TAAR1 antag 51
